Assay results as given in ChEMBL document CHEMBL1811768, “Synthesis of N-substituted 3,5-bis(arylidene)-4-piperidones with high antitumor and antioxidant activity” (J Med Chem, 2011).
Activity calls are given as the source filed them. No cut-off for these calls is given here.

Legend:
[1] = system: A2780; experiment: Cytotoxicity against human A2780 cells assessed as cell viability at 10 uM after 24 hrs by MTT assay relative to control; format: functional; details: A2780, 24 h, read-out: Activity
Method in brief: (§1)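 MTT viability assay in human A2780 and MCF-7 cancer cells. Cells were exposed to compound at 10 μM for 24 h. Results are given as percent cell viability relative to the respective untreated control.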

[2] = system: MCF7; experiment: Cytotoxicity against human MCF7 cells assessed as cell viability at 10 uM after 24 hrs by MTT assay relative to control; format: functional; details: MCF7, 24 h, read-out: Activity; method in brief: as §1
[3] = Cytotoxicity against rat H9c2 cells assessed as cell viability at 10 uM after 24 hrs by MTT assay relative to control; format: cell-based; details: read-out: Activity
[4] = system: A2780; experiment: Induction of cell cycle arrest at G2/M phase in human A2780 cells assessed as modulation of cyclin expression; format: functional, cell-based
[5] = system: A2780; experiment: Induction of apoptosis in human A2780 cells assessed as caspase 8 activation; format: functional, cell-based
[6] = system: A2780; experiment: Induction of apoptosis in human A2780 cells assessed as caspase 3 activation; format: functional, cell-based
[7] = system: A2780; experiment: Induction of Fas/CD95 expression in human A2780 cells; format: functional, cell-based
[8] = target: Signal transducer and activator of transcription 3 (Homo sapiens) (UniProt P40763); experiment: Inhibition of STAT3 phosphorylation at Tyr705 in human A2780 cells; format: cell-based
[9] = target: Tyrosine-protein kinase JAK1 (Homo sapiens) (UniProt P23458); experiment: Inhibition of JAK1 phosphorylation in human A2780 cells; format: cell-based
[10] = Inhibition of JAK/STAT3 pathway in human A2780 cells assessed as reduction in Bcl-xL level; format: cell-based
[11] = Inhibition of JAK/STAT3 pathway in human A2780 cells assessed as reduction in Bcl-2 level; format: cell-based
[12] = Inhibition of JAK/STAT3 pathway in human A2780 cells assessed as reduction in survivin level; format: cell-based
[13] = Inhibition of JAK/STAT3 pathway in human A2780 cells assessed as reduction in VEGF level; format: cell-based
[14] = system: Liver; experiment: Biodistribution in ip dosed rat liver after 3 hrs; format: ADME, organism-based; details: in vivo
[15] = system: Kidney; experiment: Biodistribution in ip dosed rat kidney after 3 hrs; format: ADME, organism-based; details: in vivo
[16] = system: Rattus norvegicus; experiment: Biodistribution in ip dosed rat stomach after 3 hrs; format: ADME, organism-based; details: in vivo
[17] = system: Blood; experiment: Biodistribution in ip dosed rat blood after 3 hrs; format: ADME, organism-based; details: in vivo
[18] = system: A2780; experiment: Antitumor activity against human A2780 cells in xenograft model assessed as tumor growth inhibition; format: functional, cell-based
[19] = system: A2780; experiment: Antitumor activity against human A2780 cells in xenograft model assessed as reduction of STAT3 phosphorylation at Tyr705/Ser727 level in tumor; format: functional, cell-based
[20] = system: A2780; experiment: Antitumor activity against human A2780 cells in xenograft model assessed as reduction of JAK phosphorylation level in tumor; format: functional, cell-based
[21] = system: A2780; experiment: Antitumor activity against human A2780 cells in xenograft model assessed as increase of caspase 3 level in tumor; format: functional, cell-based
[22] = system: A2780; experiment: Antitumor activity against human A2780 cells in xenograft model assessed as increase of PARP level in tumor; format: functional, cell-based
[23] = target: Signal transducer and activator of transcription 3 (Homo sapiens) (UniProt P40763); experiment: Inhibition of STAT3 phosphorylation at Tyr705/Ser727 in human A2780 cells by Western blot analysis; format: cell-based
[24] = target: Signal transducer and activator of transcription 3 (Homo sapiens) (UniProt P40763); experiment: Inhibition of STAT3 phosphorylation at Tyr705/Ser727 in human MCF7 cells by Western blot analysis; format: cell-based
[25] = system: A2780; experiment: Induction of apoptosis in human A2780 cells assessed as caspase 3 activation by Western blot analysis; format: functional, cell-based
[26] = system: MCF7; experiment: Induction of apoptosis in human MCF7 cells assessed as caspase 3 activation by Western blot analysis; format: functional, cell-based
[27] = system: A2780; experiment: Induction of apoptosis in human A2780 cells assessed as cleavage of PARP by Western blot analysis; format: functional, cell-based
[28] = system: MCF7; experiment: Induction of apoptosis in human MCF7 cells assessed as cleavage of PARP by Western blot analysis; format: functional, cell-based
[29] = organism: Homo sapiens; experiment: Cytotoxicity against human A2780DDP cells by MTT assay; format: functional, cell-based
[30] = system: OV4; experiment: Cytotoxicity against human OV4 cells by MTT assay; format: functional, cell-based
[31] = system: SK-OV-3; experiment: Cytotoxicity against human SKOV3 cells by MTT assay; format: functional, cell-based
[32] = system: PA-1; experiment: Cytotoxicity against human PA1 cells by MTT assay; format: functional, cell-based
[33] = system: OVCA3; experiment: Cytotoxicity against human OVCA3 cells by MTT assay; format: functional, cell-based
[34] = system: A2780; experiment: Induction of cell cycle arrest at G2/M phase in human A2780 cells assessed as modulation of p53 expression; format: functional, cell-based
[35] = system: A2780; experiment: Induction of cell cycle arrest at G2/M phase in human A2780 cells assessed as modulation of p21 expression; format: functional, cell-based
[36] = system: A2780; experiment: Induction of cell cycle arrest at G2/M phase in human A2780 cells assessed as modulation of p27 expression; format: functional, cell-based
[37] = system: A2780; experiment: Induction of cell cycle arrest at G2/M phase in human A2780 cells assessed as modulation of CDK2 expression; format: functional, cell-based

Signal transducer and activator of transcription 3 (Homo sapiens), sequence (P40763 whole entry): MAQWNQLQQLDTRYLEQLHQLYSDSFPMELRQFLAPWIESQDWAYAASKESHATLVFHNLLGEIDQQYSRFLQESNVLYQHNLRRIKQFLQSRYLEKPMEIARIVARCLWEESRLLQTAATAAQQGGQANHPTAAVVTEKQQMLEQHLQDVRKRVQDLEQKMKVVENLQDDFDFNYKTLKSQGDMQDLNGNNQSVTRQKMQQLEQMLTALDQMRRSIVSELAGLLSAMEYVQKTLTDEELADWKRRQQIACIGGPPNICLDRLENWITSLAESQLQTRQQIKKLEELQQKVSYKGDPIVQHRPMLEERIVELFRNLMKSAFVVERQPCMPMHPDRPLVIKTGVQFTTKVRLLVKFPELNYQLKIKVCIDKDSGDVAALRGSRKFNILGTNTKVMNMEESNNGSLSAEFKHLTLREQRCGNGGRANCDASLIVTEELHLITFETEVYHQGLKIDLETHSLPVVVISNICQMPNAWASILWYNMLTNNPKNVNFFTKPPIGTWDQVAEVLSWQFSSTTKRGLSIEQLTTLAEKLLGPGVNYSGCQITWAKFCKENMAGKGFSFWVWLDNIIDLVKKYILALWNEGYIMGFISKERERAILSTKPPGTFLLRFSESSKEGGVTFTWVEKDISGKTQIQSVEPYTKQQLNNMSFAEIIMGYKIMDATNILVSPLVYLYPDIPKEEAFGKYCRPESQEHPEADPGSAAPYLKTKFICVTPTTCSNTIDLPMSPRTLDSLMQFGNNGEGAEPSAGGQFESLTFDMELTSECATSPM
Tyrosine-protein kinase JAK1 (Homo sapiens), sequence (P23458 whole entry): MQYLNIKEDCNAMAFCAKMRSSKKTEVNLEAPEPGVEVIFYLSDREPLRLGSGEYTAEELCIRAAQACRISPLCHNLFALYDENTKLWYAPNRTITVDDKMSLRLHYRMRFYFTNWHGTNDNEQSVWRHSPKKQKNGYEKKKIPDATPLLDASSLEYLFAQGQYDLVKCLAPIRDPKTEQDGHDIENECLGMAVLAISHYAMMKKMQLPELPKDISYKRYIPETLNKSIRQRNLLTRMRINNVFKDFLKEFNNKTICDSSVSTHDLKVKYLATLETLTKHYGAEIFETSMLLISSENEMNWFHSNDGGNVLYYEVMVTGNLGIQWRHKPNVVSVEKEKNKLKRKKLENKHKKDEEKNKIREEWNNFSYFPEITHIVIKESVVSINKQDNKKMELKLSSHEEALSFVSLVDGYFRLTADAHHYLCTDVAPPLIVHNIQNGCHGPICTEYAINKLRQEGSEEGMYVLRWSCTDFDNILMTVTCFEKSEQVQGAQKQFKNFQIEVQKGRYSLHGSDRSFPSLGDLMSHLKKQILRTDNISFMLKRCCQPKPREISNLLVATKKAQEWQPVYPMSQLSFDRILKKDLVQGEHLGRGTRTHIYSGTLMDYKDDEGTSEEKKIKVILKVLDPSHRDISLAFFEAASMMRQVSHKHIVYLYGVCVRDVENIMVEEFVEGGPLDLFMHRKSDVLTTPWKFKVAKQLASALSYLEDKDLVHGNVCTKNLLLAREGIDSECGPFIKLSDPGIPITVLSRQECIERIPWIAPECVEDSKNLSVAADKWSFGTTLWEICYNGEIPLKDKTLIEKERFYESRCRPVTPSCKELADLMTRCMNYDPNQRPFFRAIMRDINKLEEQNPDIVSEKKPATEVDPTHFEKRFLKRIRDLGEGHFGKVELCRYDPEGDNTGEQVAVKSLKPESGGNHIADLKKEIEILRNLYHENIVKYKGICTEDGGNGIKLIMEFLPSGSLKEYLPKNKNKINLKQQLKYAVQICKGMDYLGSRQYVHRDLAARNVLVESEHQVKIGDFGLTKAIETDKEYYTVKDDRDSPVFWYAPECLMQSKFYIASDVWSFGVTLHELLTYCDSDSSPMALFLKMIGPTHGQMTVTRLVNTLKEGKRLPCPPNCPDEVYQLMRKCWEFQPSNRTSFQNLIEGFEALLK

**Q.** With CC1(C)C=C(CN2C/C(=C\c3ccccc3F)C(=O)/C(=C/c3ccccc3F)C2)C(C)(C)N1[O] as the molecule, how does the viability at 10 µM [1] read?
**A.** 12.5%

**Q.** And the viability at 10 µM [2]?
**A.** 53.5%

**Q.** And the viability at 24 h, 10 µM [3]?
**A.** 86.3%

**Q.** Which results are given for CC1(C)c2ccc(CN3C/C(=C\c4ccc(F)cc4)C(=O)/C(=C/c4ccc(F)cc4)C3)cc2C(C)(C)N1[O]?
**A.** viability at 10 µM [1]: 9.5%; viability at 10 µM [2]: 46.2%; viability at 24 h, 10 µM [3]: 26.4%

**Q.** Which viability at 10 µM [1] does the source give for CC1(C)C=C(C(=O)N2C/C(=C\c3ccc(F)cc3)C(=O)/C(=C/c3ccc(F)cc3)C2)C(C)(C)N1[O] here?
**A.** 4.54%

**Q.** What about the viability at 10 µM [2] of the same molecule?
**A.** 12.4%

**Q.** What about the viability at 24 h, 10 µM [3] of the same molecule?
**A.** 33.3%

**Q.** With CC1(C)C=C(CN2C/C(=C\c3ccc(F)cc3)C(=O)/C(=C/c3ccc(F)cc3)C2)CC(C)(C)N1[O] as the molecule, how does the viability at 10 µM [1] read?
**A.** 6.86%

**Q.** What about the viability at 10 µM [2] of the same molecule?
**A.** 20.1%

**Q.** What about the viability at 24 h, 10 µM [3] of the same molecule?
**A.** 51.4%

**Q.** Which results are given for CC1=C(CN2C/C(=C\c3ccc(F)cc3)C(=O)/C(=C/c3ccc(F)cc3)C2)C(C)(C)N([O])C1(C)C?
**A.** viability at 10 µM [1]: 6.75%; viability at 10 µM [2]: 42%; viability at 24 h, 10 µM [3]: 56.8%

**Q.** Which results are given for CC1(C)c2cnc(CN3C/C(=C\c4ccc(F)cc4)C(=O)/C(=C/c4ccc(F)cc4)C3)cc2C(C)(C)N1[O]?
**A.** viability at 10 µM [1]: 5.26%; viability at 10 µM [2]: 42.7%; viability at 24 h, 10 µM [3]: 46.6%

**Q.** Which results are given for O=C1/C(=C/c2ccccc2F)CNC/C1=C\c1ccccc1F?
**A.** viability at 10 µM [1]: 12.8%; viability at 10 µM [2]: 34.5%; viability at 24 h, 10 µM [3]: 32.9%

**Q.** For O=C1/C(=C/c2ccc(C(F)(F)F)cc2)CNC/C1=C\c1ccc(C(F)(F)F)cc1, which viability at 10 µM [1] is on record?
**A.** 13.1%

**Q.** What about the viability at 10 µM [2] of the same molecule?
**A.** 20.2%

**Q.** And the viability at 24 h, 10 µM [3]?
**A.** 51.7%

**Q.** What does the source list for CC1(C)C=C(CN2C/C(=C\c3ccc(F)cc3)C(=O)/C(=C/c3ccc(F)cc3)C2)C(C)(C)N1[O]?
**A.** Activity [4]: Active; Activity [5]: Active; Activity [6]: Active; Activity [7]: Active; inhibition [8]: Active; inhibition [9]: Active; inhibition [10]: Active; inhibition [11]: Active; inhibition [12]: Active; inhibition [13]: Active; viability at 10 µM [1]: 20.5%; viability at 10 µM [2]: 16.6%; viability at 24 h, 10 µM [3]: 88.5%; Drug uptake [14]: Active; Drug uptake [15]: Active; Drug uptake [16]: Active; Drug uptake [17]: Active; growth inhibition (GI) [18]: Dose-dependent effect; Activity [19]: Active; Activity [20]: Active; Activity [21]: Active; Activity [22]: Active; inhibition [23]: Active; inhibition [24]: Active; Activity [25]: Active; Activity [26]: Active; Activity [27]: Active; Activity [28]: Active; Activity [29]: Active; Activity [30]: Active; Activity [31]: Active; Activity [32]: Active; Activity [33]: Active; Activity [34]: Active; Activity [35]: Active; Activity [36]: Active; Activity [37]: Active

**Q.** With COc1ccc(/C=C2\CNC/C(=C\c3ccc(OC)c(OC)c3OC)C2=O)c(OC)c1OC as the molecule, how does the viability at 10 µM [1] read?
**A.** 11%

**Q.** What about the viability at 10 µM [2] of the same molecule?
**A.** 56.6%

**Q.** What about the viability at 24 h, 10 µM [3] of the same molecule?
**A.** 32.3%

**Q.** Which viability at 10 µM [1] does the source give for CC1(C)CCC(C)(/C=C/CN2C/C(=C\c3ccc(F)cc3)C(=O)/C(=C/c3ccc(F)cc3)C2)N1[O] (stereo not given) here?
**A.** 5.81%

**Q.** And the viability at 10 µM [2]?
**A.** 43.1%

**Q.** What about the viability at 24 h, 10 µM [3] of the same molecule?
**A.** 51.9%

**Q.** Which viability at 10 µM [1] does the source give for CC1(C)C=C(CN2C/C(=C\c3ccc(F)cc3)C(=O)/C(=C/c3ccc(F)cc3)C2)C(C)(C)N1 here?
**A.** 4.79%

**Q.** What about the viability at 10 µM [2] of the same molecule?
**A.** 28.3%

**Q.** And the viability at 24 h, 10 µM [3]?
**A.** 78.8%

**Q.** Which viability at 10 µM [1] does the source give for COc1ccc(/C=C2\CN(CC3=CC(C)(C)N([O])C3(C)C)C/C(=C\c3ccc(OC)c(OC)c3OC)C2=O)c(OC)c1OC here?
**A.** 26.1%

**Q.** And the viability at 10 µM [2]?
**A.** 28%

**Q.** And the viability at 24 h, 10 µM [3]?
**A.** 53.1%

**Q.** For O=C1/C(=C/c2ccc(F)cc2)CNC/C1=C\c1ccc(F)cc1, which viability at 10 µM [1] is on record?
**A.** 12.4%

**Q.** And the viability at 10 µM [2]?
**A.** 17.1%

**Q.** And the viability at 24 h, 10 µM [3]?
**A.** 61.4%

**Q.** For CC1(C)CCC(C)(C#CCN2C/C(=C\c3ccc(F)cc3)C(=O)/C(=C/c3ccc(F)cc3)C2)N1[O] (stereo not given), which viability at 10 µM [1] is on record?
**A.** 5.89%

**Q.** What about the viability at 10 µM [2] of the same molecule?
**A.** 38.3%

**Q.** And the viability at 24 h, 10 µM [3]?
**A.** 50.7%

**Q.** Which results are given for CC1(C)C=C(CN2C/C(=C\c3ccc(C(F)(F)F)cc3)C(=O)/C(=C/c3ccc(C(F)(F)F)cc3)C2)C(C)(C)N1[O]?
**A.** viability at 10 µM [1]: 5.85%; viability at 10 µM [2]: 14.2%; viability at 24 h, 10 µM [3]: 17.1%

**Q.** With CC1(C)C=C(NC(=O)N2C/C(=C\c3ccc(F)cc3)C(=O)/C(=C/c3ccc(F)cc3)C2)C(C)(C)N1[O] as the molecule, how does the viability at 10 µM [1] read?
**A.** 5.9%

**Q.** And the viability at 10 µM [2]?
**A.** 12.6%

**Q.** And the viability at 24 h, 10 µM [3]?
**A.** 36.7%
